Assays:
[1] = system: breast cancer SK-BR-3 cell line; assay: SRB anti-proliferative assay, SK-BR-3; type: cell-based; details: Homo sapiens, SK-BR-3, 120 h, read-out: SK-BR-3 (IC50±SD, μM) for 120 h
Outline: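 Cells from ATCC, grown in DMEM with 10 % FBS at 37 °C and 5 % CO2. Seeded in 96-well plates overnight, then exposed to increasing concentrations in triplicate for 72 h, or for a prolonged 120 h. Growth was read by sulforhodamine B staining at OD 510 nm. IC50 came from curve fitting.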

HER2 = assay: Western blot of Hsp90 client protein HER2 in SK-BR-3 cells; type: cell-based, human; details: 20 μM, 12 h
Outline: (§1)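 SK‐BR‐3 cells (DMEM, 10 % FBS) were exposed to test compound at 20 μM for 12 h, washed in ice-cold PBS and lysed in SDS sample buffer. Equal lysate amounts went through SDS‐PAGE and PVDF transfer, with blocking in 5 % milk/TBST pH 7.6. Primary antibodies were applied overnight at 4 °C and secondary antibodies 2 h at room temperature. Detection was by ECL.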

[2] = molecular target: recombinant human full-length Hsp90α (Homo sapiens, UniProt P07900); assay: FP assay, competition with FITC-GM; type: binding
[3] = system: A549 and SK-BR-3 cell lines; assay: Autophagy observed under the microscope; type: cell-based, human; details: 10 μM
Hsp72 = assay: Western blot of Hsp72; type: cell-based, human; details: SK-BR-3 cells, 20 μM, 12 h
Outline: as §1

Structure (SMILES) | expression of HER2 (HER2) | other results
Cc1cc(C)n(-c2nc(NN=Cc3c[nH]c4ccccc34)nc(Nc3ccc(Br)cc3)n2)n1 [Compound A1, 4‐(2‐((1H‐indol‐3‐yl)methylene)hydrazinyl)‐N‐(4‐bromophenyl)‐6‐(3,5‐dimethyl‐1H‐pyrazol‐1‐yl)‐1,3,5‐triazin‐2‐amine] | obviously reduced | IC50 [1]: 10.8 ± 1.3 µM; competition with FITC-GM for binding to Hsp90α [2]: failed to compete; induction of autophagy [3]: little autophagy was induced
Brc1ccc(Nc2nc(N/N=C\c3c[nH]c4ccccc34)nc(Nc3ccccc3)n2)cc1 [Compound A16] | obviously reduced | –
NNc1nc(Nc2ccccc2)nc(Nc2ccc(Br)cc2)n1 [Compound A20] | obviously reduced | –
NNc1nc(NCc2ccccc2)nc(Nc2ccc(Br)cc2)n1 [Compound A22] | obviously reduced | –
CCCNc1nc(NCCC)nc(Nc2ccc(Br)cc2)n1 [Compound A24] | obviously reduced | –
Brc1ccc(Nc2nc(NCc3ccccc3)nc(NCc3ccccc3)n2)cc1 [Compound A25] | obviously reduced | –
COC1=C2C[C@@H](C)C[C@H](OC)[C@H](O)[C@@H](C)/C=C(\C)[C@H](OC(N)=O)[C@@H](OC)/C=C\C=C(/C)C(=O)NC(=CC1=O)C2=O [GM, geldanamycin] | – | induction of Hsp72 (Hsp72): induced
